ChEMBL document CHEMBL4613315, “Design of First-in-Class Dual EZH2/HDAC Inhibitor: Biochemical Activity and Biological Evaluation in Cancer Cells” (ACS Med Chem Lett, 2020)
Activity calls are given as the source filed them. The rule behind the calls is not given here.

Assays:
[1] = target: T1, Histone-lysine N-methyltransferase EZH2 (Homo sapiens, UniProt Q15910); assay: Inhibition of EZH2 in human U937 cells assessed as H3K27me3 level at 50 uM incubated for 120 hrs by Western blot analysis; type: cell-based; settings: U-937
[2] = tested on: U-937; assay: Cytotoxicity against human U937 cells assessed as reduction in cell viability at 10 uM in presence of vorinostat incubated for 72 hrs by CellTiter-Glo Luminescent cell viability assay relative to control; type: functional; settings: U-937, 72 h
Outline: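 Viability after 72 h of single-agent or combined treatment with the HDAC inhibitor (0.05–0.25 μM) and the EZH2 inhibitor. EZH2 inhibitor range: U937 5–25 μM; RH4 10–50 μM. Synergy was assessed by combination index and isobologram analysis.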

[3] = target: T2, Protein deacetylase HDAC6 (Homo sapiens) (UniProt Q9UBN7); assay: Inhibition of HDAC6 in human RH4 cells assessed as acetylated alpha-tubulin level at 50 uM incubated for 72 hrs by Western blot analysis; type: cell-based
T2 sequence (whole entry): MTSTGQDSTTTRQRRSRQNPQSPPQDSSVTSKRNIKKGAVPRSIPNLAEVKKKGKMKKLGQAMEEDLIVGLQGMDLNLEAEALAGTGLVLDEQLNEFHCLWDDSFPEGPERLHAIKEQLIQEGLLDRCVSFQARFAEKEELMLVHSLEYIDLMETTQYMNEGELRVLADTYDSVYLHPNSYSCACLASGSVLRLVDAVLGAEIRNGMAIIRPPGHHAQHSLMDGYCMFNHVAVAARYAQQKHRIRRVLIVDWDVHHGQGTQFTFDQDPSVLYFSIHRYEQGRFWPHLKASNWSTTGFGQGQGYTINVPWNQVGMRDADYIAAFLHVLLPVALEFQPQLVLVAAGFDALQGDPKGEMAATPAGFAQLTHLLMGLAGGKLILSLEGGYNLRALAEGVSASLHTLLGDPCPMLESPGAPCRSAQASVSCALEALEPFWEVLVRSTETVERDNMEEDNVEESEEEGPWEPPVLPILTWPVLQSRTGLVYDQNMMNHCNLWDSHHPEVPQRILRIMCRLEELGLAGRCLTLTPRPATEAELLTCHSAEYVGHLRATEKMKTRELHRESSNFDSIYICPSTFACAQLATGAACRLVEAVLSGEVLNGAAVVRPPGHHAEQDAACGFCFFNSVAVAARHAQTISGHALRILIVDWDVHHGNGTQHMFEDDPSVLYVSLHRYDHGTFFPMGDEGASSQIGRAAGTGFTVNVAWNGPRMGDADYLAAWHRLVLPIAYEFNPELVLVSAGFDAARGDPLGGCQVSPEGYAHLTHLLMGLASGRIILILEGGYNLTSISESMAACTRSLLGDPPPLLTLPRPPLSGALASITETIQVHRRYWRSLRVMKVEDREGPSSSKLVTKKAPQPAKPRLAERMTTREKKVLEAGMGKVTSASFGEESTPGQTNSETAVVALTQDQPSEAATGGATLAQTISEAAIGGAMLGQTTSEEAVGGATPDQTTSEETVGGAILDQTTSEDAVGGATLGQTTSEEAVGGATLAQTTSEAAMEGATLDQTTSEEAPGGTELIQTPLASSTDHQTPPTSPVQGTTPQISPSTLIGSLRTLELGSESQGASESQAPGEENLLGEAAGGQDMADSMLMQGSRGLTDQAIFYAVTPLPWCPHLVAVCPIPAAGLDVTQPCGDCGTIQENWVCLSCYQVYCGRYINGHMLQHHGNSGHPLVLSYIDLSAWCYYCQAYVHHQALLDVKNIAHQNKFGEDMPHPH

[4] = target: T1, Histone-lysine N-methyltransferase EZH2; assay: Inhibition of EZH2 in human RH4 cells assessed as H3K27me3 level at 50 uM in presence of vorinostat incubated for 72 hrs by Western blot analysis (reference value: 1); type: cell-based
Outline: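 RH4 cells co-treated with EZH2 inhibitor at 50 μM plus HDAC inhibitor at 0.15 μM; Western blot after 72 or 96 h for H3K27me3 or acetyl-tubulin, vinculin loading control; densitometry normalized to loading control then DMSO vehicle.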

[5] = Cell cycle arrest in human RH4 cells assessed as S accumulation at 28 uM incubated for 72 hrs by propidium iodide staining based flow cytometry (reference value: 29.9 %); type: functional
[6] = Cell cycle arrest in human RH4 cells assessed as subG1 accumulation at 14 uM incubated for 72 hrs by propidium iodide staining based flow cytometry (reference value: 1.9 %); type: functional
[7] = target: Histone deacetylase 4 (Homo sapiens, UniProt P56524); assay: Inhibition of human recombinant HDAC4 using AMC-K(TFA)GL as substrate by fluorescence based assay
[8] = Cytotoxicity against human RH4 cells assessed as reduction in cell viability at 20 uM incubated for 96 hrs by CellTiter-Glo Luminescent cell viability assay relative to control; type: functional; settings: Rh4, 96 h
Outline: (§1)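 Viability of U937 (5–25 μM) and RH4 (5–35 μM) cells after 48, 72 and 96 h of treatment at increasing concentrations.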

[9] = species on record: Homo sapiens; assay: Induction of differentiation of human RH4 cells assessed as increase in myogenin level at 7 uM incubated for 96 hrs by Western blot analysis; type: functional
Outline: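 Myogenin was measured by Western blot in RH4 cells treated at 7 and 14 μM for 48, 72 and 96 h. Vinculin served as the loading control.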

[10] = tested on: U-937; assay: Induction of apoptosis in human U937 cells assessed as early apoptotic cells at 10 uM incubated for 72 hrs by annexin V-FITC staining based flow cytometry (reference value: 3.4 %); type: functional
[11] = tested on: U-937; assay: Induction of apoptosis in human U937 cells assessed as late apoptotic cells at 25 uM incubated for 72 hrs by annexin V-FITC staining based flow cytometry (reference value: 0.7 %); type: functional
[12] = tested on: THP-1; assay: Cytotoxicity against human THP1 cells assessed as reduction in cell viability incubated for 72 hrs by CellTiter-Glo Luminescent cell viability assay; type: functional, cell-based; settings: THP-1, 72 h
Outline: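 Antiproliferative IC50 after 72 h of treatment. Values are means of three independent experiments, each measured in triplicate, ± SD.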

[13] = target: T3, Protein deacetylase HDAC6 (Homo sapiens, UniProt Q9UBN7); assay: Inhibition of human recombinant HDAC6 using AMC-K(Ac)GL as substrate by fluorescence based assay
T3 sequence (Q9UBN7 whole entry): T2 sequence (whole entry)

[14] = Induction of apoptosis in human RH4 cells assessed as necrotic cells at 28 uM incubated for 72 hrs by annexin V-FITC staining based flow cytometry (reference value: 0.4 %); type: functional
[15] = tested on: U-937; assay: Cell cycle arrest in human U937 cells assessed as increase in subG1 accumulation incubated for 72 hrs by propidium iodide staining based assay; type: functional
[16] = tested on: U-937; assay: Cytotoxicity against human U937 cells assessed as reduction in cell viability at 25 uM incubated for 96 hrs by CellTiter-Glo Luminescent cell viability assay relative to control; type: functional; settings: U-937, 96 h; outline: as §1
[17] = Induction of apoptosis in human RH4 cells assessed as necrotic cells at 14 uM incubated for 72 hrs by annexin V-FITC staining based flow cytometry (reference value: 0.4 %); type: functional
[18] = Cell cycle arrest in human RH4 cells assessed as S accumulation at 14 uM incubated for 72 hrs by propidium iodide staining based flow cytometry (reference value: 29.9 %); type: functional

T1 sequence (Q15910 whole entry, looked up): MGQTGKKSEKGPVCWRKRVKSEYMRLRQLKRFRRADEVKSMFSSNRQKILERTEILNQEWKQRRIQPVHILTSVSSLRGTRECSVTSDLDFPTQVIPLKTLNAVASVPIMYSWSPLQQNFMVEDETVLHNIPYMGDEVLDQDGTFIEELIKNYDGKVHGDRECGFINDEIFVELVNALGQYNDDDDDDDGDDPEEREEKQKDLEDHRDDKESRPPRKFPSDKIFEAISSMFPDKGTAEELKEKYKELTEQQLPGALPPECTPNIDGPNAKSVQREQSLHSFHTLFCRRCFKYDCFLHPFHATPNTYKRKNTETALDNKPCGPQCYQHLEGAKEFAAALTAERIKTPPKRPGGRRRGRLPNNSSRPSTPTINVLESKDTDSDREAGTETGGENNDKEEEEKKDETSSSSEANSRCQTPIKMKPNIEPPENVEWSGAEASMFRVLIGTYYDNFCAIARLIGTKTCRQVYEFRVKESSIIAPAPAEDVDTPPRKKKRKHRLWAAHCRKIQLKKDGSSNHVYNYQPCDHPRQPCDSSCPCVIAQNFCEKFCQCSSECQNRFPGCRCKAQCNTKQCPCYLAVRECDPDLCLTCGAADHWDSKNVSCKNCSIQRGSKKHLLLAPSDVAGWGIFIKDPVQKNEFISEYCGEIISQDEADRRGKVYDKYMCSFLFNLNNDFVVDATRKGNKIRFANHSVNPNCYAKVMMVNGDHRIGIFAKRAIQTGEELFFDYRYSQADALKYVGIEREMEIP
Histone deacetylase 4, sequence (P56524 whole entry): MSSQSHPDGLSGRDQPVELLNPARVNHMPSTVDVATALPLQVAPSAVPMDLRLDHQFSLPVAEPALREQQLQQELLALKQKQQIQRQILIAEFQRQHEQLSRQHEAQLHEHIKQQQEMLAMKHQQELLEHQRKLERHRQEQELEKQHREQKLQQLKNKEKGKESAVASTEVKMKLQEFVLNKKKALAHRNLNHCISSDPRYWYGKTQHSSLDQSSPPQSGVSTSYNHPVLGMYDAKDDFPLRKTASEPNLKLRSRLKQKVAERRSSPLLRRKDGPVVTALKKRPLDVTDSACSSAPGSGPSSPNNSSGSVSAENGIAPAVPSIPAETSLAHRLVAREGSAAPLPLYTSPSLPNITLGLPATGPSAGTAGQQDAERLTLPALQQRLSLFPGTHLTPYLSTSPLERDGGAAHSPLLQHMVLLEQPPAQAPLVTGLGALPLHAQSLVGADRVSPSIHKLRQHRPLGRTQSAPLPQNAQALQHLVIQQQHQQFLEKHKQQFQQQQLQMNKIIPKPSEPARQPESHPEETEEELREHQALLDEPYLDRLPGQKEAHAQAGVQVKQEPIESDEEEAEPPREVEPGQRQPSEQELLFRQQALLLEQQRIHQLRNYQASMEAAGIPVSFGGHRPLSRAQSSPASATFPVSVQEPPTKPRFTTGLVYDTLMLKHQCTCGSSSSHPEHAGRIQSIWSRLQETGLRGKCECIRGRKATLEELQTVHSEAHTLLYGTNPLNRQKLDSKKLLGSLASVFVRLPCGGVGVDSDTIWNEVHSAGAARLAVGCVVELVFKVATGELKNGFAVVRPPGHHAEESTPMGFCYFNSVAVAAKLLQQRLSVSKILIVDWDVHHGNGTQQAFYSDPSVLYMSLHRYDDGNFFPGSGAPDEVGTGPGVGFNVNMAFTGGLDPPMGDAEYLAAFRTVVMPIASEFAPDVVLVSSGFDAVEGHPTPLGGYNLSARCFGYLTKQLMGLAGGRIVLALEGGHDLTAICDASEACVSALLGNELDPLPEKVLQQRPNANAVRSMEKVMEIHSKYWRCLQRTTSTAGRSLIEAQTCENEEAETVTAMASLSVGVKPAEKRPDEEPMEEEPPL

fold change (FC) [1]	fold change (FC) [3]	fold change (FC) [4]	IC50 [7] [µM]	IC50 [13] [µM]	SMILES	inhibition at 10 µM [2] [%]	Activity [5] [%]	Activity [6] [%]	inhibition at 20 µM [8] [%]	Activity [9]	Activity [10] [%]	Activity [11] [%]	IC50 [12] [µM]	Activity [14] [%]	Activity [15]	inhibition at 25 µM [16] [%]	Activity [17] [%]	Activity [18] [%]
0.7	0.6	0.02			Cc1cc(C)c(CNC(=O)c2cc(C)n(-c3ccccc3)c2C)c(=O)[nH]1	70												
			36.8	0.005	Cc1cc(C)c(CNC(=O)c2cc(C)n(-c3cccc(NC(=O)CCCCCCC(=O)NO)c3)c2C)c(=O)[nH]1		19.8	3.8	> 60	Active	4.2	1.4	12	0.4	Dose-dependent effect	90	0.4	30.3
